Test results reported in ChEMBL document CHEMBL1133527, “Exploring the structural basis of neurotoxicity in C(17)-polyacetylenes isolated from water hemlock” (J Med Chem, 2000).

Tests used:
[1] = test system: Mus musculus; assay: Acute toxicity against mice after ip administration; assay type: organism-based; details: in vivo
[2] = target: GABA-A receptor; anion channel; assay: Tested for inhibition of specific binding of [3H]-EBOB to GABA-Gated Chloride channels of Gamma-aminobutyric acid A receptor in rat brain cortex (Potency expressed as IC50); assay type: tissue-based
Procedure, shortened: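 Washed cortical membranes from SD rats (7 weeks), prepared in 50 mM Tris-HCl pH 7.4 and stored at -80 °C, equivalent to 5 mg tissue, incubated with 3 nM [3H]EBOB and test agent at 25 °C for 1 h. Bound ligand collected by filtration on polyethylenimine-treated GF/B filters and counted by scintillation. IC50 from dose-response curves run in duplicate.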

Row | Structure (SMILES) | LD50 [1] [mg kg-1 i.p.] | IC50 [2] [µM]
1 | CCC[C@H](/C=C/C=C/C=C/C#CC#CCCCOC)OC | > 57.2 | > 10
2 | C=C[C@@H](O)C#CC#C[C@@H](O)/C=C\CCCCCCC [FALCARINDIOL] | > 200 | > 10
3 | CCC[C@@H](O)/C=C/C=C/C=C/C#CC#CCCC=O | 4.9 | 2.22
4 | CCC[C@@H](O)/C=C/C=C/C=C/C#CC#CCCC(=O)OC | 1.6 | 0.42
5 | CCC[C@@H](O)/C=C/C=C/C=C/C#CC#CCCC(N)=O | 1.1 | 1.56
6 | CCCC(=O)CC/C=C/C=C/C#CC#CCCCO | 1.1 | 3.64
7 | CCCC(=O)/C=C/C=C/C=C/C#CC#CCCCO | 7.6 | 3.05
8 | CCCCNC(=O)CCC#CC#C/C=C/C=C/C=C/[C@H](O)CCC | 4.9 | > 10
9 | CCCCCCC[C@H](O)/C=C/C#CC#CCCCO | > 105 | 7.87
10 | CCCCC[C@H](O)/C=C/C=C/C#CC#CCCCO | 9.5 | 1.15
11 | CCCC#CC#C/C=C/C=C/[C@@H](O)CCCCC | > 97.6 | > 10
12 | CCC[C@@H](O)/C=C/C=C/C=C/C#CC#CCCCOC(C)=O | 1.9 | 1.1
13 | CCCCCCC/C=C\[C@H](O)C#CC#CCCCO | > 393 | 6.01
14 | CCCCCC(O)/C=C/C=C/C#CC#CCCCO (stereo not given) | 7.7 | –
15 | CCC[C@@H](O)/C=C/C=C/C=C/C#CC#CCCCO [CICUTOXIN] | 2.8 | 0.54
16 | CCC[C@@H](O)/C=C/C=C/C=C/C#CC#CCCC(=O)O | 0.76 | 0.3
17 | CCCCCC(=O)/C=C/C=C/C#CC#CCCCO | > 25.8 | > 10
18 | CCCCCCC/C=C\C(=O)C#CC#CCCCO | > 26 | > 10
19 | CCCCCC/C=C/C=C/C#CC#CCCCO | > 37.8 | > 10
20 | CCC[C@H](/C=C/C=C/C=C/C#CC#CCCCO)OC(C)=O | 2.8 | > 10
21 | CCC[C@@H](O)/C=C/C=C/C=C/C#CC#CCCCOC | 10.6 | 6.79
22 | CCCCCCC/C=C\CC#CC#CCCCO | > 24.6 | > 10
23 | C=C(C)[C@@H]1[C@H]2OC(=O)[C@@H]1[C@]1(O)C[C@H]3OC34C(=O)O[C@H]2[C@@]41C.CC(C)(O)[C@@H]1[C@H]2OC(=O)[C@@H]1[C@]1(O)C[C@H]3OC34C(=O)O[C@H]2[C@@]41C (stereo not given in full) [PICROTOXIN] | – | 1.31
24 | CCCCC[C@H](O)/C=C/C=C/C#CCCCO | > 70.8 | > 10
25 | CCC[C@H](/C=C/C=C/C=C/C#CC#CCCCOC(C)=O)OC(C)=O | 15.7 | > 10
26 | CCCC(O)/C=C/C=C/C=C/C#CC#CCCCO (stereo not given) | 38.6 | 2.01
